Kir21 block – inhibitors of mouse Kir2.1 inward-rectifier potassium channel. P35561. HEK293-Kir2.1, FluxOR thallium flux fluorescence; stronger effect = lower value. B-score at 10 µM. hit rate 0.85% among 310,000. AID 1672;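 active = fluorescence ratio B-score at or below minus 3 SD of library scores, with starting-brightness B-score within 2 SD, cut at about -4.2 in these data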;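 also: channel flux triggered by added potassium and thallium sulfate stimulus; B-score of peak minus minimum fluorescence over baseline after thallium stimulus; more negative B-score means stronger Kir2.1 block with less thallium influx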
KCNK3 block – human KCNK3 channel inhibition, primary screen. O14649. hit rate 0.84% among 340,000. CHO-KCNK3 thallium flux, FluxOR fluorescence; stronger effect = lower value. B-score at 10 µM;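 active = B-score under library mean minus 4 SD, starting fluorescence ratio at most library mean plus 5 SD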;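 also: more negative B-score means stronger inhibition of thallium flux through KCNK3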
Target sequence (O14649 whole entry, looked up): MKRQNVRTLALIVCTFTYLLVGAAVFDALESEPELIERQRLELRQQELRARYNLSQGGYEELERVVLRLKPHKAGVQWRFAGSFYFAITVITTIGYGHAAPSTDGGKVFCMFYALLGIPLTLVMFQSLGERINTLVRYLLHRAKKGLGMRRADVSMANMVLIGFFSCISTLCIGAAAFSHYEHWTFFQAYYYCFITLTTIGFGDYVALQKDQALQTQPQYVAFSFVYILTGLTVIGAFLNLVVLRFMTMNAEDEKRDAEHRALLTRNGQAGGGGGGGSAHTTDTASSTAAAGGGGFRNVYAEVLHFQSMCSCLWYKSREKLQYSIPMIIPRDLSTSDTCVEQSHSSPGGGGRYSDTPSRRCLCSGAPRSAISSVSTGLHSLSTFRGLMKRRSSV
KCNQ1 act – human KCNQ1 channel potentiation or activation; P51787; CHO-K1 KCNQ1, thallium flux FluxOR fluorescence; stronger effect = higher value; B-score at 10 µM; hit rate 0.35% among 310,000;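 active = fluorescence ratio B-score, a plate-corrected score, at least three library SD, with initial intensity B-score within 5 SD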
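Assay system: stable KCNQ1 CHO-K1 line; medium: assay buffer, equal DMSO in all wells; timing: 90 min dye loading and 20 min compound exposure, both at room temperature; technique: kinetic FluxOR thallium fluorescence, 10-s 1-Hz baseline, 110-s post-stimulus read; read-out basis: B score of baseline-normalized fluorescence ratio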
KCNQ1 block – inhibitors of human KCNQ1 potassium channel. P51787. CHO-K1 KCNQ1, FluxOR thallium flux fluorescence; stronger effect = higher value. hit rate 1.3% among 310,000. B-score at 10 µM;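 active = compounds whose thallium flux B-score, printed positive for inhibition, exceeds three library SD while starting fluorescence stays within three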;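 also: channel opened by potassium depolarization with thallium stimulus after 20 min compound exposure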
hERG rescue – shields human hERG channel from block by proarrhythmic agents | hit rate 0.51% among 310,000 | AID 1511 | Q12809 | CHO-hERG, FluxOR thallium flux, dofetilide IC70 present | activation (rescue from dofetilide block), less the hit threshold, % at 10 µM;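 active = activation above the mean of controls blocked by dofetilide plus 5 SD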;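 also: thallium influx through hERG after potassium depolarization seen as dye fluorescence rise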
KCNK9 inh – human KCNK9 channel inhibition | Q9NPC2 | HEK293 KCNK9, FluxOR thallium flux fluorescence; stronger effect = lower value | B-score at 10 µM | hit rate 1.2% among 310,000 | AID 488922;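 active = ratio B-score over 3 SD below the library mean, with starting fluorescence within 5 SD of its mean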;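 also: negative B-score means less thallium flux so channel inhibition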
KCNK9 inh conf – human KCNK9 inhibitor confirmation; hit rate 43% among 4,900; shares compounds with KCNK9 inh; AID 492992; HEK293 KCNK9 cells, FluxOR thallium flux fluorescence; inhibition, % at 10 µM;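 active = thallium signal inhibited by more than 5 SD of the compound-free buffer control wells, on both duplicate plates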;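 also: 0% = assay buffer control wells without compound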
Kir2-1 spec – tests whether KCNK9 modulators also affect mouse Kir2.1. inhibition, % at 10 µM. hit rate 4% among 4,900. Kir2.1 cells, FluxOR thallium flux fluorescence. AID 492993. shares compounds with KCNK9 inh;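 active = thallium signal drop more than 5 SD beyond the mean of the no-compound control wells, seen in both duplicate plates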;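 also: signal is fluorescence rise after thallium addition divided by baseline fluorescence; plate controls were assay buffer only for no effect and full block by chlorpromazine control for full effect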
HEK293 Tl ctr – second check of KCNK9 modulator effects in non-induced HEK293 cells; shares compounds with KCNK9 inh; FluxOR thallium flux; inhibition, % at 10 µM; hit rate 40% among 4,900; AID 492997;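 active = thallium signal drop beyond 5 SD of the untreated control mean, on both duplicate plates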;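 also: plate controls were buffer only IC0 wells for no effect and SID17386958 at its maximal inhibitory level for full effect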
Starred values were filed as active, the others as inactive; i = inactive; . = no result given. Rows were chosen to be rich in hits. Some 3.8% of all compounds tested hit in one or more screens of this group.

SMILES	Kir21 block	KCNK3 block	KCNQ1 act	KCNQ1 block	hERG rescue	KCNK9 inh	KCNK9 inh conf	Kir2-1 spec	HEK293 Tl ctr
Oc1cc(-c2ccccc2)c2ccccc2c1	-4.6*	i	i	8*	-17	-11*	49%*	i	34%*
Cc1ccc(F)c([C@H]2[C@H]3C=CC[C@@H](C)[C@@H]3C(=O)N2Cc2ccccc2)c1	-0.15	i	i	i	-26	-8.6*	52%*	i	60%*
COC(=O)c1ccc(/C=C/c2c(-c3ccsc3)sc3ccccc23)cc1	1.1	i	i	i	-6	i	.	.	.
O=[N+]([O-])c1ccccc1/C=N\N1CCN(c2ccccc2)CC1	0.1	i	i	i	-14	i	.	.	.
COC(=O)C(C)Oc1cc(OC(C)C(=O)OC)c2c(C)c(Cl)c(=O)oc2c1 (stereo not given)	2.6	i	i	i	-10	i	i	i	i
CNc1nnc(CSc2nc(C)cc(C)n2)s1	1.2	i	i	i	-5	i	36%*	i	i
CCCCn1c(N)c(NCC(C)C)c(=O)[nH]c1=O	-0.79	i	i	i	-4	i	.	.	.
COc1ccc(CC2(CO)CCN(Cc3ccc4nsnc4c3)CC2)cc1	-0.03	i	i	i	-3	i	.	.	.
CCOc1cc(CN2CCN(c3cccc(C(F)(F)F)c3)CC2)ccc1O	-0.96	i	i	i	-21	i	i	i	i
CCc1nnc(NS(=O)(=O)c2ccc(NC(=O)c3cccc(Cl)c3)cc2)s1	-0.43	i	i	i	-14	i	.	.	.
CCCCN(C)C(=O)c1cccc(OC2CCN(CC(C)(C)C)CC2)c1	0.01	i	i	i	-4	-12*	i	i	i
O=C(N[C@@H](Cc1ccc(O)cc1)C(=O)O)c1ccncc1	1.3	i	i	i	-4	i	.	.	.
CCc1ccccc1NC(=O)CCS(=O)(=O)c1ccc2c(c1)CCCN2C(C)=O	-0.03	i	i	i	-7	i	.	.	.
CCOC(=O)COc1cc(-n2c(=S)[nH]c3cc(OC)c(OC)cc3c2=O)c(Cl)cc1Cl	0.52	i	16*	i	-6	-13*	54%*	i	i
CC1CCN(C(=O)c2ccc3c(Cl)c4c(nc3c2)CCCC4)CC1	0.98	i	i	i	-7	i	i	i	i
CCOC(=O)CC(NCc1ccc(OC)c(OCC)c1)c1ccc(C)cc1 (stereo not given)	0.01	i	i	i	-8	i	i	i	i
Cc1ccc(-n2c(=O)c3c4c(sc3n3c(=S)[nH]nc23)CCC4)cc1	-0.82	i	i	i	-16	i	.	.	.
COc1cccc2oc3ccc(C#Cc4ccccn4)cc3c(=O)c12	1	i	i	i	-11	i	.	.	.
O=C(CCN1C(=O)/C(=C/c2ccccc2Cl)SC1=S)Nc1ccccc1C(=O)O	-3	i	i	i	-26	i	i	i	i
O=C(CSc1nc2ccccc2o1)Nc1ccccc1N1CCCCCC1	-3.3	i	i	i	-15	-11*	61%*	40%*	41%*
CCOc1ccc(NC(=O)CN2C(=O)CSC2=O)cc1	-0.07	i	i	i	-18	i	.	.	.
CCOC(=O)C1CCN(c2ncnc3c(C)csc23)CC1	0.28	i	i	i	-4	i	.	.	.
Cc1ccc(C)c(NC(=O)CS(=O)(=O)c2cccc3nsnc23)c1	-2.5	i	i	i	-7	i	.	.	.
COc1cc(/C=C/C(=O)OCC(=O)N2CCC(Cc3ccccc3)CC2)ccc1O	-0.11	i	i	i	-16	i	i	i	i
CCOc1ccccc1CNC(=O)CCCc1cn(C)c2ccccc12	-2.8	i	i	i	-5	i	i	i	i
SMILES	Kir21 block	KCNK3 block	KCNQ1 act	KCNQ1 block	hERG rescue	KCNK9 inh	KCNK9 inh conf	Kir2-1 spec	HEK293 Tl ctr
Cc1cc(C)c(OC2(c3ccccc3)OC(=O)c3ccccc32)c(C)c1 (stereo not given)	1.8	i	i	i	-9	-17*	69%*	i	47%*
CCOc1ccc(C(=O)NCc2ccco2)cc1Cl	0.85	i	i	i	-1	i	.	.	.
COC(=O)C(C)Oc1cc(C)ccc1COc1ccc(-n2nc(C)n(C(F)F)c2=O)cc1 (stereo not given)	0.35	i	i	i	-8	i	i	i	i
CCCCOC(=O)c1ccc(NC(=S)NC(=O)c2c(Br)c(C)nn2C)cc1	2.6	i	i	i	2	i	.	.	.
CN(C)c1ccc(-c2c(-c3ccc4c(c3)OCO4)noc2-c2ccsc2)cn1	-1.4	i	i	i	-19	-8.7*	50%*	i	47%*
COc1ccc(/C=C/C(O)=C2/C(=O)NC3(C)CC2c2ccccc2O3)c(OC)c1OC (stereo not given)	-1.5	i	i	i	-5	i	.	.	.
Cc1ccc2c(c1)N(C(=O)NC1CCCCC1)C(C)(C)CC2C (stereo not given)	-0.36	i	i	i	-16	i	i	i	i
CC(C)CCN1C(Nc2ccccc2)=NC[C@@H]1Cc1ccccc1	-1.7	i	i	i	-3	i	.	.	.
Cc1ccc(C(=O)Nc2cccnc2Oc2ccc(Cl)cc2)cc1	-1.4	i	i	i	-12	i	.	.	.
CCOC(=O)CSc1nc2c(sc(=S)n2-c2ccccc2OC)c(=O)n1Cc1ccco1	1.2	i	i	i	-11	-9.1*	i	i	36%*
CC1CC(C)CN(S(=O)(=O)c2ccc3c(c2)CC(C)N3C(=O)C2CCC2)C1 (stereo not given)	-0.39	i	i	i	-8	i	i	i	i
CCOC(=O)C(Oc1ccc2c(-c3ccc(OC)cc3)cc(=O)oc2c1C)c1ccccc1 (stereo not given)	1.4	i	i	i	-5	-11*	50%*	i	32%*

From PubChem BioAssay
